ChEMBL document CHEMBL1127345, “Synthesis, binding properties, and 18F labeling of fluorocarazolol, a high-affinity beta-adrenergic receptor antagonist” (J Med Chem, 1994)

Key:
Mus musculus [1] = assay: The in vivo tissue distribution of mouse blood without Propranolol preadministration in 40 min, value was fractional dose per fractional body weight of the organ
Mus musculus [2] = assay: The in vivo tissue distribution of mouse kidney with Propranolol administration after 60 min, value was fractional dose per fractional body weight of the organ; type: ADME, organism-based; conditions: 1 h
In short: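 Male CF-1 mice (25–30 g) anaesthetised with 2 mg sodium pentobarbital ip; blocked group given 0.1 mL of […] propranolol iv via tail vein (200 μg, 6.6 mg/kg), tracer 30 min later. 0.1 mL of 1–2 mCi/mL [18F]-labelled enantiomer iv via tail vein; killed by cervical dislocation, organs weighed and counted against weighed standards. %ID/g × body weight/100 gives unitless uptake; five mice per point (heart, blood, lung, kidney, liver, bone); mean ± SD.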

Mus musculus [3] = assay: The in vivo tissue distribution of mouse lung without Propranolol preadministration in 40 min, value was fractional dose per fractional body weight of the organ
Mus musculus [4] = assay: The in vivo tissue distribution of mouse heart without Propranolol preadministration in 90 min, value was fractional dose per fractional body weight of the organ; conditions: 1.5 h

| SMILES | Dose/organ (Mus musculus [1]) | Dose/organ (Mus musculus [2]) | Dose/organ (Mus musculus [3]) | Dose/organ (Mus musculus [4]) |
| --- | --- | --- | --- | --- |
| CC(C[18F])NC[C@@H](O)COc1cccc2[nH]c3ccccc3c12 (stereo partly drawn) | 0.63 | 1.67 | 3.29 | 0.46 |
| CC(C[18F])NC[C@H](O)COc1cccc2[nH]c3ccccc3c12 (stereo partly drawn) | 0.69 | 1.28 | 6.16 | 0.61 |
